Source: ChEMBL document CHEMBL1135588, “Divalent and trivalent alpha-ketocarboxylic acids as inhibitors of protein tyrosine phosphatases” (J Med Chem, 2002)

How the values were obtained:
[1] = target: T1, Tyrosine-protein phosphatase non-receptor type 1 (Homo sapiens, UniProt P18031); experiment: Concentration required for 50% Inhibition of activity against Protein Tyrosine Phosphatases 1B
T1 sequence (P18031 whole entry): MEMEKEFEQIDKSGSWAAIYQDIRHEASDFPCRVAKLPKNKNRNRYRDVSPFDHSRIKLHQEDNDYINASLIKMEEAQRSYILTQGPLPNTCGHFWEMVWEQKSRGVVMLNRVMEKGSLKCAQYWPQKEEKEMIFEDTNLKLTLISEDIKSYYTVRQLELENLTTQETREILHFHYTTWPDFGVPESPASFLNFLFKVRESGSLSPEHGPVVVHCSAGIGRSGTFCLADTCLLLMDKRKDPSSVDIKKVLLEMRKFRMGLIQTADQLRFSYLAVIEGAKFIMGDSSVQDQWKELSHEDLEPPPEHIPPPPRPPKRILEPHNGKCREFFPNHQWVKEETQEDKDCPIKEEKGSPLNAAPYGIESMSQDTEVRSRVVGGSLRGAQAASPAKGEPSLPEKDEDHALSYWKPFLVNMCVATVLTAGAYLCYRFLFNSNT

[2] = target: Receptor-type tyrosine-protein phosphatase F (Homo sapiens, UniProt P10586); experiment: Concentration required for 50% Inhibition of activity against Protein-tyrosine phosphatase Lar
Receptor-type tyrosine-protein phosphatase F, sequence (P10586 whole entry): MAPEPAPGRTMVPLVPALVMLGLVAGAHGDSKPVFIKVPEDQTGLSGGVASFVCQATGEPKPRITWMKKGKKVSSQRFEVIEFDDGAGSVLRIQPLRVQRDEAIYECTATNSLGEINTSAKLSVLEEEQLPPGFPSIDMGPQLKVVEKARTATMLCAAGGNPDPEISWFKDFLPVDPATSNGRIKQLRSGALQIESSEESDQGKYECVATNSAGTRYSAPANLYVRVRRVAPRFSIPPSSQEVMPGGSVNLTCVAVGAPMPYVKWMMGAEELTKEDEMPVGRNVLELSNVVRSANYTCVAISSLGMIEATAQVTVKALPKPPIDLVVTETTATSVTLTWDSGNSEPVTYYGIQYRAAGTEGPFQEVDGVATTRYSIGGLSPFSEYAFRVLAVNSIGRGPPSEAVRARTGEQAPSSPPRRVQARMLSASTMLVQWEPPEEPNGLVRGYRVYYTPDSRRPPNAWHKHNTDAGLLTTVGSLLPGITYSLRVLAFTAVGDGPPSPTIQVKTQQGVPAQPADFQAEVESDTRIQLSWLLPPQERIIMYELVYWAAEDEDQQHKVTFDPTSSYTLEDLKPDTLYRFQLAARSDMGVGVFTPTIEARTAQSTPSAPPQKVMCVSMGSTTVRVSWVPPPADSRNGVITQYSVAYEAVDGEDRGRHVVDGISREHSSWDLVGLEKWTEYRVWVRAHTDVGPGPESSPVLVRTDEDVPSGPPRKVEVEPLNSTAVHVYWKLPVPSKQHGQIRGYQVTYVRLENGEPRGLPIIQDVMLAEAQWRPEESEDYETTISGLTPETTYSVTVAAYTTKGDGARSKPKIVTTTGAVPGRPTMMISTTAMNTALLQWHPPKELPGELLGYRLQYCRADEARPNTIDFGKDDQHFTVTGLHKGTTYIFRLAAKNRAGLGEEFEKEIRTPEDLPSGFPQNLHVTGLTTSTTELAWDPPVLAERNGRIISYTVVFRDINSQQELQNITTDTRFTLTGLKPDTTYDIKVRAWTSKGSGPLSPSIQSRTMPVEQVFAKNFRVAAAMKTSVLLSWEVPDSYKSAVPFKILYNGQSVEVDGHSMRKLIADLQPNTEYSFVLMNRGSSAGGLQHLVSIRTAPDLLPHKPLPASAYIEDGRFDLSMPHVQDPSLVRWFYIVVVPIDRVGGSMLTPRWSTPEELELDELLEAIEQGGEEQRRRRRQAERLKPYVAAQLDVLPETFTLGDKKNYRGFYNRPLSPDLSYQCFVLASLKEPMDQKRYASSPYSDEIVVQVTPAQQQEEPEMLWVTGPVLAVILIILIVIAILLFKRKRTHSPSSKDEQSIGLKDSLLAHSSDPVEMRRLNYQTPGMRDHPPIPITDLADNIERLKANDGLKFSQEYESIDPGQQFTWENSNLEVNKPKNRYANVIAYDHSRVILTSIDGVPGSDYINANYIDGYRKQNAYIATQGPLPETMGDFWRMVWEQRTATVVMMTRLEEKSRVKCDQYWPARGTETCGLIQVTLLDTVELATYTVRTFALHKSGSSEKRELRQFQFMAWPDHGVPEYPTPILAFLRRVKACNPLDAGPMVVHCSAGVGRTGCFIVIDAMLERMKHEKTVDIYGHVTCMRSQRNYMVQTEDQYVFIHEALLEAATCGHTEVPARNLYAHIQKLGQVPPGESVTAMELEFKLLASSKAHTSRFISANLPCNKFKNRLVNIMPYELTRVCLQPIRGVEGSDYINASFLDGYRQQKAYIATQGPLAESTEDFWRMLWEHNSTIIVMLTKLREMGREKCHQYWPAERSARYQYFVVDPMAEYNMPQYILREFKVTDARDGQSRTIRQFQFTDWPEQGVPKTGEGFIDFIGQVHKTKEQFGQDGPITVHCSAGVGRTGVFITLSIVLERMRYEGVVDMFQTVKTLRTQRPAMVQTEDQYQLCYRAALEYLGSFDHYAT
In short: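 Yersinia PTPase and LAR, commercial enzymes. p-NPP at 2.5 mM; 1 mM EDTA, 100 mM NaCl, 100 mM acetate pH 5.5, 10% DMSO, 25 °C. Initial rates taken from hydrolysis followed at 420 nm, 10–120 s after mixing. IC50 obtained by Dixon analysis.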

IC50 [1]	IC50 [2]	SMILES
53 µM	120 µM	O=C(O)C(=O)c1ccc(OCc2cccc(COc3ccc(C(=O)C(=O)O)cc3)c2)cc1
2.7 µM	250 µM	O=C(O)C(=O)c1ccc(OCc2ccc(COc3ccc(C(=O)C(=O)O)cc3)cc2)cc1
13 µM	41 µM	O=C(O)C(=O)c1ccc(OCc2cc(COc3ccc(C(=O)C(=O)O)cc3)cc(COc3ccc(C(=O)C(=O)O)cc3)c2)cc1

The remaining lines, values behind:

SMILES	IC50 [1]	IC50 [2]
O=C(O)C(=O)c1ccc(O)cc1	–	2300 µM
O=C(O)C(=O)c1ccc(OCc2ccccc2COc2ccc(C(=O)C(=O)O)cc2)cc1	19 µM	120 µM
